# Measured values from ChEMBL document CHEMBL1944596, “7,8-dichloro-1-oxo-β-carbolines as a versatile scaffold for the development of potent and selective kinase inhibitors with unusual binding modes” (J Med Chem, 2012).
# Tests used:
# [1] = tested on: MV4-11; experiment: Growth inhibition of human MV4-11 cells after 48 hrs by WST-1 assay; format: functional, cell-based; conditions: MV4-11, 48 h
# Summary of the method: (§1)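 Compound (0–10 μM) added to the culture medium and incubated 48 h. Proliferation and viability read by WST-1 reagent. Survival expressed as percentage of control cultures and IC50 derived by curve fitting.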
# [2] = Growth inhibition of human RS4:11 cells after 48 hrs by WST-1 assay; format: functional, cell-based; conditions: RS4-11, 48 h; summary of the method: as §1
# [3] = tested on: MOLM-13; experiment: Growth inhibition of human MOLM13 cells after 48 hrs by WST-1 assay; format: functional, cell-based; conditions: MOLM-13, 48 h
# Summary of the method: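 Inhibitor at 0–10 μM added to the culture medium for 48 h. Proliferation and viability were read with WST-1 reagent. Survival was expressed as a percentage of control cultures, and IC50 was fitted from the concentration series.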
# [4] = Growth inhibition of human SEM cells after 48 hrs by WST-1 assay; format: functional, cell-based; summary of the method: as §1
# [5] = tested on: K562; experiment: Growth inhibition of human K562 cells after 48 hrs by WST-1 assay; format: functional, cell-based; conditions: K562, 48 h; summary of the method: as §1
# [6] = molecular target: T1, Cyclin-G-associated kinase (Homo sapiens) (UniProt O14976); experiment: Binding affinity to GAK assessed as change in thermal denaturation at 10 uM by thermal stability shift assay
# T1 sequence (whole entry): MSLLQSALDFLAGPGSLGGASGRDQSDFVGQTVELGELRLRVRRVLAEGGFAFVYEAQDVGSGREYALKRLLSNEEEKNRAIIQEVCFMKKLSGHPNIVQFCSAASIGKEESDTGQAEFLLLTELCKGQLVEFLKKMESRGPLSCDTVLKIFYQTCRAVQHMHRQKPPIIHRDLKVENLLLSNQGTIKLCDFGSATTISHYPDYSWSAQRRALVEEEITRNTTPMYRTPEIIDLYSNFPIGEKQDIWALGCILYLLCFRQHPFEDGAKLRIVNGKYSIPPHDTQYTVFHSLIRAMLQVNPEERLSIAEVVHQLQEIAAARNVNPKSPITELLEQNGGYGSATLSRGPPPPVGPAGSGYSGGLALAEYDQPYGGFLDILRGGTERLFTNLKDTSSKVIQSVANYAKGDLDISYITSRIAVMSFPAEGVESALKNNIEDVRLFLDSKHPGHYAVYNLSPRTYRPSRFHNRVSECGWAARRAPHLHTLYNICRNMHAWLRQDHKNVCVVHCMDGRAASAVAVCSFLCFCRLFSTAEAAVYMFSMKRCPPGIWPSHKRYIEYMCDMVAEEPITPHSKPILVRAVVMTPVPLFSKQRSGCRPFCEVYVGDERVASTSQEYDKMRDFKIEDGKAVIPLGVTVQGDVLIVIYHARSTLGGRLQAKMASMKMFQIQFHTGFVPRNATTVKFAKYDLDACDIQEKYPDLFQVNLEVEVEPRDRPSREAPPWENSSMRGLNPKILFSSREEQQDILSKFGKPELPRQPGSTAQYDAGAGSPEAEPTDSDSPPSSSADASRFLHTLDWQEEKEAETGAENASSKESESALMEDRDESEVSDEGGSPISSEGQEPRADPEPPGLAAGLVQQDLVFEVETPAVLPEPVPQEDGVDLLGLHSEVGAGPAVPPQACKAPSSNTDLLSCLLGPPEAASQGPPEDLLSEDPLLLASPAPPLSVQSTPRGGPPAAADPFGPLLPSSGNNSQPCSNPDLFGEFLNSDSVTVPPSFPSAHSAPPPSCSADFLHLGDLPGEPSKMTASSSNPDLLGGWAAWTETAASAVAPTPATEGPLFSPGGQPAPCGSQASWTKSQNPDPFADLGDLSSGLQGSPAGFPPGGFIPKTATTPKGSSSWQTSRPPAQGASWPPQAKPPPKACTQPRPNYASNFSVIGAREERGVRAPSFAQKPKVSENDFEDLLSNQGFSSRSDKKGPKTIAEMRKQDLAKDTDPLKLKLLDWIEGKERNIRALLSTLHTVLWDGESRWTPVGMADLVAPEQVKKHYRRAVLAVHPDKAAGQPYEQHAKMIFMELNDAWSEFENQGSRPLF
# Summary of the method: (§2)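 Each compound was screened across a kinase panel by thermal stability shift assay. The read-out was the shift in protein melting temperature (ΔTm, in °C) relative to the unliganded kinase. A ΔTm of 4.0 °C served as the hit cutoff.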
# [7] = molecular target: T2, Myosin light chain kinase family member 4 (Homo sapiens) (UniProt Q86YV6); experiment: Binding affinity to SGK085 assessed as change in thermal denaturation at 10 uM by thermal stability shift assay; summary of the method: as §2
# T2 sequence (whole entry): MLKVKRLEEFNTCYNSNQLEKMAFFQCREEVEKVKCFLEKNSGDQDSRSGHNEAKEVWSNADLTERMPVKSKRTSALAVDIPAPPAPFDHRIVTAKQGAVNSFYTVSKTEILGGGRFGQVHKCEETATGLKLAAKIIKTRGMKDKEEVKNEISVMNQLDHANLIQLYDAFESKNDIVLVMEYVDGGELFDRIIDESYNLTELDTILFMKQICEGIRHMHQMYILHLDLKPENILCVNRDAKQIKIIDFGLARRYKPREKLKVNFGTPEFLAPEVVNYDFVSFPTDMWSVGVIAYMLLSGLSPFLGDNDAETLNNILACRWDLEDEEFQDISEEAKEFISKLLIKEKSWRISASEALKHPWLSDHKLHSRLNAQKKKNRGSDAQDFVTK
# [8] = molecular target: Serine/threonine-protein kinase pim-1 (Homo sapiens, UniProt P11309); experiment: Binding affinity to PIM1 assessed as change in thermal denaturation at 10 uM by thermal stability shift assay; summary of the method: as §2
# [9] = molecular target: Serine/threonine-protein kinase pim-3 (Homo sapiens, UniProt Q86V86); experiment: Binding affinity to PIM3 assessed as change in thermal denaturation at 10 uM by thermal stability shift assay; summary of the method: as §2
# [10] = molecular target: T3, Serine/threonine-protein kinase 17A (Homo sapiens) (UniProt Q9UEE5); experiment: Binding affinity to DRAK1 assessed as change in thermal denaturation at 10 uM by thermal stability shift assay; summary of the method: as §2
# T3 sequence (whole entry): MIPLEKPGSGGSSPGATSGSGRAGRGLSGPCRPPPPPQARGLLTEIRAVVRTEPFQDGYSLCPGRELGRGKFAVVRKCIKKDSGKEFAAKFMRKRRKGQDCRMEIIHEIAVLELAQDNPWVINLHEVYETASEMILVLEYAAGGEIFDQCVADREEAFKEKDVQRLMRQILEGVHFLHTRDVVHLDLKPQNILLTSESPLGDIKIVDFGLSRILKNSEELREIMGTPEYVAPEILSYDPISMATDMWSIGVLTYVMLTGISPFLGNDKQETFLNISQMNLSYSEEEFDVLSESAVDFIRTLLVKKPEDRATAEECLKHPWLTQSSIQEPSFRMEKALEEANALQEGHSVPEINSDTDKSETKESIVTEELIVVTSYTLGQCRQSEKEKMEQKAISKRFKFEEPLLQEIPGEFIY
# [11] = molecular target: T4, Serine/threonine-protein kinase 17B (Homo sapiens) (UniProt O94768); experiment: Binding affinity to DRAK2 assessed as change in thermal denaturation at 10 uM by thermal stability shift assay; summary of the method: as §2
# T4 sequence (whole entry): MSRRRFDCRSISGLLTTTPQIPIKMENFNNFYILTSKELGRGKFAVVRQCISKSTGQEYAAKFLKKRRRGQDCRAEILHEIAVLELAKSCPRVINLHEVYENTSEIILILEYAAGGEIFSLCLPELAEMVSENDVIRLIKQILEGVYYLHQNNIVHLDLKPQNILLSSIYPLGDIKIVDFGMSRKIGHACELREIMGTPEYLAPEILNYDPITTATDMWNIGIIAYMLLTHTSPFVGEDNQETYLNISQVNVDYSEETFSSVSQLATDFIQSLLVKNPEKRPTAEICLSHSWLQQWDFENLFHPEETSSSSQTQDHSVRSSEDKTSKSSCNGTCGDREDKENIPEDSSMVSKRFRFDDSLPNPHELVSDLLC
# [12] = molecular target: AP2-associated protein kinase 1 (Homo sapiens) (UniProt Q2M2I8); experiment: Binding affinity to AAK1 assessed as change in thermal denaturation at 10 uM by thermal stability shift assay; summary of the method: as §2
# [13] = molecular target: Dual specificity protein kinase CLK1 (Homo sapiens) (UniProt P49759); experiment: Binding affinity to CLK1 assessed as change in thermal denaturation at 10 uM by thermal stability shift assay; summary of the method: as §2
# [14] = molecular target: Dual specificity protein kinase CLK4 (Homo sapiens) (UniProt Q9HAZ1); experiment: Binding affinity to CLK4 assessed as change in thermal denaturation at 10 uM by thermal stability shift assay; summary of the method: as §2
# [15] = molecular target: Casein kinase II subunit alpha' (Homo sapiens) (UniProt P19784); experiment: Binding affinity to CK2alpha2 assessed as change in thermal denaturation at 10 uM by thermal stability shift assay; summary of the method: as §2
# [16] = molecular target: Death-associated protein kinase 3 (Homo sapiens) (UniProt O43293); experiment: Binding affinity to N-terminus His6-tagged DAPK3 expressed in Escherichia coli BL21 (DE3) cells coexpressing pCOEX assessed as change in thermal denaturation at 10 uM by thermal stability shift assay
# Summary of the method: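 DAPK3 was expressed in E. coli grown in TB with kanamycin and chloramphenicol at 37 °C, cooled to 25 °C, and induced with 0.5 mM IPTG. Binding was read as thermal-shift ΔTm in °C.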
# Sequence of Casein kinase II subunit alpha' (Homo sapiens) (P19784 whole entry, looked up): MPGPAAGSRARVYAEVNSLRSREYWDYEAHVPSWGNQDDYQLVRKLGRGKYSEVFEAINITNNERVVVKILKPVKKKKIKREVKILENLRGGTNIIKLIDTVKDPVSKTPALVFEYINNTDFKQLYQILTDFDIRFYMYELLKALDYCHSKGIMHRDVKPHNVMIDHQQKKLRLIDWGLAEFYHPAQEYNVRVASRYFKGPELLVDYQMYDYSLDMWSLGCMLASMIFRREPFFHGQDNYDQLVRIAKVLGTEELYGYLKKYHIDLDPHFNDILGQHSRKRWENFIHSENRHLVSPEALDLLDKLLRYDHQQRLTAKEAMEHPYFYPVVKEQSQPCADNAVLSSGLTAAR
# Sequence of Dual specificity protein kinase CLK1 (Homo sapiens) (P49759 whole entry, looked up): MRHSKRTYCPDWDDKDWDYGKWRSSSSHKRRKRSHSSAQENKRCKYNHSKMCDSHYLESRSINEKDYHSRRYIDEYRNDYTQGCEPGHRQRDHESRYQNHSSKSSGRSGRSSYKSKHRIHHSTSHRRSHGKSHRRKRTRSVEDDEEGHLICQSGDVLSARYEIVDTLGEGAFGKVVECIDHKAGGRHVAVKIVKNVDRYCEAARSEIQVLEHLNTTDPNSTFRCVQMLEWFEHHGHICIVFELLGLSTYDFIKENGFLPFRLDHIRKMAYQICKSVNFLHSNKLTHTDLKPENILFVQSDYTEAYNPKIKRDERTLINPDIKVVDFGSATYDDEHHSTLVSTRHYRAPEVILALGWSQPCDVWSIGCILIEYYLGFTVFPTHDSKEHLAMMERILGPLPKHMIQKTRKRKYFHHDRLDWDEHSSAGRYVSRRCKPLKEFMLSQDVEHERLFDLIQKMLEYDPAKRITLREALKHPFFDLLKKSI
# Sequence of Death-associated protein kinase 3 (Homo sapiens) (O43293 whole entry, looked up): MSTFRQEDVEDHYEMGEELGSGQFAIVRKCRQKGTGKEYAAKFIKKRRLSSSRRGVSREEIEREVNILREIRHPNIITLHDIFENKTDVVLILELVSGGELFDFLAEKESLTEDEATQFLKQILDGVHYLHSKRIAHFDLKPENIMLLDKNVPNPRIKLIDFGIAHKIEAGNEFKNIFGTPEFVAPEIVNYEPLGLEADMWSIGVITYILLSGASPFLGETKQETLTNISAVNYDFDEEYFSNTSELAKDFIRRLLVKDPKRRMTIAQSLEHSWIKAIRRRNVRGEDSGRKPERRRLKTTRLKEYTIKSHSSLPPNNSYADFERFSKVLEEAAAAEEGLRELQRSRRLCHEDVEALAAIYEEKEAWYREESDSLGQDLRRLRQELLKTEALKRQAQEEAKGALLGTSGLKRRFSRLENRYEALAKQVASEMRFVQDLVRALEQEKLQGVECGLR
# Sequence of AP2-associated protein kinase 1 (Homo sapiens) (Q2M2I8 whole entry, looked up): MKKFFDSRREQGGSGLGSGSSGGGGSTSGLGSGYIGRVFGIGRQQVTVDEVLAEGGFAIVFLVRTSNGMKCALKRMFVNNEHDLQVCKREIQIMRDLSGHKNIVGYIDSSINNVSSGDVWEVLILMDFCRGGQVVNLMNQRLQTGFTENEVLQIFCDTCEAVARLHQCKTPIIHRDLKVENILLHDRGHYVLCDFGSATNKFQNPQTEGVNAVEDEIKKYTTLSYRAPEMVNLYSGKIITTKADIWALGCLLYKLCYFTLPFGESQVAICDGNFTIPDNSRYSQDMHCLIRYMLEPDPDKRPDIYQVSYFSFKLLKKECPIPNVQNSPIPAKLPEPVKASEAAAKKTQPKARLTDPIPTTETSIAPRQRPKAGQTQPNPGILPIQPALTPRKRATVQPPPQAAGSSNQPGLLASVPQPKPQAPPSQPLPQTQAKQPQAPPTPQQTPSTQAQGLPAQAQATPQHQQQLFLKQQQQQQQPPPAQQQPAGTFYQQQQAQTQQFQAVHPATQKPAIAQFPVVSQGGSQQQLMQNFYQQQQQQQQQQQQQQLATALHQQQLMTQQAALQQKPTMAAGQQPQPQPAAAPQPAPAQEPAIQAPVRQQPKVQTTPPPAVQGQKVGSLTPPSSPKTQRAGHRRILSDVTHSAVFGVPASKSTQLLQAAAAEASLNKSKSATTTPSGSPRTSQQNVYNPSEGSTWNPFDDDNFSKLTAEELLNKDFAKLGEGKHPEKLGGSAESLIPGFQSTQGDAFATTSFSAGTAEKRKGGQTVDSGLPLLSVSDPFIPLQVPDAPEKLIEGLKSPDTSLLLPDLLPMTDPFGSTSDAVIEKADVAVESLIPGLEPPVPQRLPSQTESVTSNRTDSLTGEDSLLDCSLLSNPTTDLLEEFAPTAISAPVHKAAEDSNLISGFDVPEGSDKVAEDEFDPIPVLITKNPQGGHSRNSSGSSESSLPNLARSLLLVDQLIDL
# Sequence of Dual specificity protein kinase CLK4 (Homo sapiens) (Q9HAZ1 whole entry, looked up): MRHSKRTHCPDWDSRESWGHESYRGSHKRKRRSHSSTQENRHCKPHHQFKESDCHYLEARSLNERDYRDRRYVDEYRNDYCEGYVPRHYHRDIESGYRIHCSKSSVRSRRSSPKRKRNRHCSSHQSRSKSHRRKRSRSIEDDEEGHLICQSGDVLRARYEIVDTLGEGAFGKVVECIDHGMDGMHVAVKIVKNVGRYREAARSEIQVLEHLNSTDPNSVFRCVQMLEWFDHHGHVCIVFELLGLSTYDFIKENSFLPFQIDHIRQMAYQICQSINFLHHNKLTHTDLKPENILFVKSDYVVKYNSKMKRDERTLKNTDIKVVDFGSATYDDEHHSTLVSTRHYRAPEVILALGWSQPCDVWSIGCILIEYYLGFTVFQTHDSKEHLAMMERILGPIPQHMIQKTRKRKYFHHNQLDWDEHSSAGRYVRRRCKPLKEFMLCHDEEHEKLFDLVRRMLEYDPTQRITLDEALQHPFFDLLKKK
# Sequence of Serine/threonine-protein kinase pim-1 (P11309 whole entry, looked up): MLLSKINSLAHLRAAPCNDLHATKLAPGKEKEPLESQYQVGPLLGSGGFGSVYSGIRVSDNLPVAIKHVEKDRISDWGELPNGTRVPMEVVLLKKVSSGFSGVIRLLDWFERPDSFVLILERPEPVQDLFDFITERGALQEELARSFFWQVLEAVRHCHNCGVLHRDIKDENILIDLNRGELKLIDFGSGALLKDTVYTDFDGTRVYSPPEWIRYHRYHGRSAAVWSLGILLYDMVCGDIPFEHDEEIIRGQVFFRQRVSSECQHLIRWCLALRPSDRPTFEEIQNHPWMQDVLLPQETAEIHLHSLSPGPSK
IC50 [1],IC50 [3],IC50 [5],ΔTm [6],ΔTm [7],ΔTm [8],ΔTm [9],ΔTm [10],ΔTm [11],ΔTm [12],ΔTm [13],ΔTm [14],ΔTm [15],SMILES,IC50 [2],IC50 [4],ΔTm [16]
0.4 µM,0.3 µM,8 µM,–,–,–,–,–,–,–,–,–,–,CC(=O)c1cccc(-c2cnc3ccc(NCC4CC4)nn23)c1,8.8 µM,6 µM,–
–,–,–,0.9 °C,0.5 °C,4.7 °C,4 °C,3 °C,2.9 °C,1.7 °C,4 °C,1.1 °C,0.8 °C,Cn1c2c(c3ccc(Cl)c(Cl)c31)C(C#N)C1(CCCCC1)NC2=O (racemic),–,–,4.7 °C
